# Published values of several laboratories.
# Lines come from different studies, so protocols differ.
# Target: Tyrosine-protein kinase BTK (BTK, Homo sapiens, UniProt Q06187)
SMILES,effect on,technique,concentration,remaining binding [%]
O=C(NCC1CCOCC1)c1n[nH]cc1NC(=O)c1c(F)cccc1F,binding,competition with immobilised ligand,1 µM,91
COc1cnc(Nc2cccc(S(N)(=O)=O)c2)nc1N1CCN(c2ccccc2)CC1,binding,competition with immobilised ligand,1 µM,80
O=C1CCc2cc(Nc3cc(OC4CCOCC4)c([N+](=O)[O-])cc3Cl)ccc2N1,cell-free assay,competition with immobilised ligand,1 µM,100
COc1ncc2cc3ccccc3nc2c1C#N,cell-free assay,competition with immobilised ligand,5 µM,100
CNC(=O)[C@@H]1CC[C@@H](n2c(-c3ccc4cnccc4c3)nc3ccc(C(=O)NCc4cccc(C(N)=O)c4)cc32)C1,binding,competition with immobilised ligand,1 µM,96
Cc1nc(C2CCN(C(=O)c3ccc(OC(F)(F)F)cc3N)CC2)c2ncc(N3CCN(C)CC3)cc2n1,cell-free assay,competition with immobilised ligand,1 µM,87
CN(C)c1nccc(-c2cnn3ncccc23)n1,binding,,1 µM,85
CC(C)(C)c1ccc(-c2nc(CBr)nn2-c2cccc(O)c2)cc1,cell-free assay,competition with immobilised ligand,10 µM,83
c1cnn2ncc(-c3ccnc(N4CCC45COC5)n3)c2c1,binding,,1 µM,89
Nc1ncc2c(n1)-c1c([nH]c3ccc(C#CC4CC4)cc13)CCCC2,binding,competition with immobilised ligand,1 µM,61
O=C(c1ccc(Nc2ncc(Cl)c(-c3ccc(Cl)s3)n2)cc1)N1CCC(N2CCCC2)CC1,binding,competition with immobilised ligand,1 µM,64
Cc1ccc(-n2nc(C(C)(C)C)cc2NC(=O)Nc2ccc(-n3c(N)c(C(N)=O)c4nc5ccc(NCCCN)cc5nc43)cc2)cc1,cell-free assay,competition with immobilised ligand,1 µM,3.3
O=C(Nc1cccnn1)N1CCC(=Cc2cccc(Oc3ccc(C(F)(F)F)cn3)c2)CC1,cell-free assay,competition with immobilised ligand,1 µM,100
COc1ccnn2ncc(-c3ccnc(N(C)C)n3)c12,binding,,1 µM,94
O=C(N1CCS(=O)(=O)CC1)N1C[C@H](c2ccc(OC(F)(F)F)cc2)C[C@H](c2nc(C3CC3)no2)C1,cell-free assay,competition with immobilised ligand,1 µM,100
C[C@@H]1CN(c2ccc3ncc(-c4ccc5[nH]nc(C6CC6)c5c4)n3n2)C[C@H](C)O1,binding,competition with immobilised ligand,0.5 µM,89
CN(c1ccnc(CNc2nc(Nc3ccc4c(c3)CC(=O)N4)ncc2C(F)(F)F)n1)S(C)(=O)=O,cell-free assay,competition with immobilised ligand,1 µM,63
CC1CCCN1c1nccc(-c2cnn3ncccc23)n1 (stereo not drawn),binding,,1 µM,100
O=C(c1ccc(Nc2nccc(-c3cc4ccccc4s3)n2)cc1)N1CCC(N2CCCC2)CC1,binding,competition with immobilised ligand,1 µM,87
Cn1cc(Cl)c2c(Oc3c(F)cc(Nc4cc(Cl)nc(N)n4)cc3F)ccnc21,cell-free assay,competition with immobilised ligand,0.1 µM,84
C[C@H]1CCN(c2nccc(-c3cnn4ncccc34)n2)C1,binding,,1 µM,95
Cc1cnc(Nc2ccc(C(=O)N3CCC(N4CCCC4)CC3)cc2)nc1-c1cc2ccccc2s1,binding,competition with immobilised ligand,1 µM,54
F[C@@H]1CCN(c2nccc(-c3cnn4ncccc34)n2)C1,binding,,1 µM,100
O=C(O)[C@@H]1[C@@H](Cn2nnc3ccccc3c2=O)CC[C@H]1C(=O)c1ccc(OCCC2CCOCC2)cc1,cell-free assay,competition with immobilised ligand,1 µM,100
